According to ChEMBL document CHEMBL3112575, “N¹,N¹-Dimethyl-N³-(3-(trifluoromethyl)phenethyl)propane-1,3-diamine, a new lead for the treatment of human African trypanosomiasis” (Eur J Med Chem, 2014):

test system: Trypanosoma brucei brucei; assay: Antitrypanosomal activity against bloodstream form of Trypanosoma brucei brucei 427 after 48 hrs by Alamar Blue staining based fluorescence assay; type: functional, organism-based; conditions: Trypanosoma brucei, 427, 48 h
Procedure, shortened: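 Starting inoculum 2×10³ bloodstream-form parasites per well in HMI-9 with 10% FBS, exposed to two-fold serial drug dilutions for 48 h at 37°C, 5% CO₂. Alamar Blue then added, with a further 4 h incubation. Fluorescence read at Ex 544/Em 590. Each plate included drug-free parasite wells and parasite-free, drug-free wells. IC₅₀ from three biological replicates, each the mean of three technical replicates.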

IC50 [µM] | Structure (SMILES)
> 8 | C#CCN(CCCN(C)C)CCc1cc(OC)c(Br)cc1Br
> 8 | CN(C)CCCNCc1cc(Br)c(O)c(Br)c1
> 8 | COc1c(Br)cc(CNCCCN(C)C)cc1Br
> 8 | CN(C)CCCNCc1cccc(O)c1
> 8 | CN(C)CCCNCc1ccc(O)cc1
> 8 | COc1cccc(CNCCCN(C)C)c1
> 8 | COc1ccc(CNCCCN(C)C)cc1
0.3 | COc1cc(CCNCCCN(C)C)c(Br)cc1Br
4 | COc1ccc(Br)c(CCNCCCN(C)C)c1Br
> 8 | COc1ccc(CCNCCCN(C)C)cc1Br
> 8 | COc1ccc(Br)cc1CCNCCCN(C)C
> 8 | COc1cccc(CCNCCCN(C)C)c1
> 8 | COc1cc(CCN(CCCN(C)C)C(C)=O)c(Br)cc1Br
4 | CN(C)CCCNCCc1ccc2ccccc2c1
> 8 | CN(C)CCCNCCc1cccs1
> 8 | CN(C)CCCNC1Cc2ccccc2C1
> 8 | CN(C)CCCNCCc1ccccc1Br
> 8 | CN(C)CCCNCCc1cccc(Br)c1

IC50 [µM] | Structure (SMILES)
> 8 | CN(C)CCCNCCc1ccc(Br)cc1
> 8 | CN(C)CCCNCCc1ccccc1F
> 8 | CN(C)CCCNCCc1cccc(F)c1
> 8 | CN(C)CCCNCCc1ccc(F)cc1
> 8 | CN(C)CCCNCCc1ccccc1Cl
0.7 | CN(C)CCCNCCc1cccc(Cl)c1
> 8 | CN(C)CCCNCCc1ccc(Cl)cc1
> 8 | COc1ccc(CCNCCCN(C)C)cc1Cl
> 8 | CN(C)CCCNCCc1ccc(Cl)c(Cl)c1
> 8 | CN(C)CCCNCCc1ccc(Cl)cc1Cl
> 8 | CN(C)CCCNCCc1c(Cl)cccc1Cl
> 8 | CN(C)CCCNCCc1c(F)cccc1Cl
0.5 | CN(C)CCCNCCc1cccc(C(F)(F)F)c1
> 8 | CN(C)CCCNCc1c(Br)cc(Br)c(O)c1Br
> 8 | COc1c(Br)cc(Br)c(CNCCCN(C)C)c1Br
2.2 | CN(C)CCCNCc1cc(O)c(Br)cc1Br
4.6 | COc1cc(CNCCCN(C)C)c(Br)cc1Br

Structure (SMILES) | IC50 [µM]
COc1cc(CCNCCCN)c(Br)cc1Br | 2
COc1cc(CCNCCCO)c(Br)cc1Br | > 8
C#CCNCCc1cc(OC)c(Br)cc1Br | > 8
C#CCCNCCc1cc(OC)c(Br)cc1Br | > 8
COc1cc(CCN2CCCC2)c(Br)cc1Br | > 8
